Experimental data: ChEMBL document CHEMBL3120097, “HCV NS5A replication complex inhibitors. Part 4. Optimization for genotype 1a replicon inhibitory activity” (J Med Chem, 2014)

Key:
Hepatitis C virus [1] = test: Antiviral activity against HCV genotype 4a; assay type: functional, organism-based, Hepacivirus hominis
Hepatitis C virus [2] = test: Antiviral activity against HCV genotype 2a JFH; assay type: functional, organism-based, Hepacivirus hominis; conditions: subtype 2a JFH
[3] = tested on: Bovine viral diarrhea virus 1; test: Antiviral activity against BVDV infected in bovine MDBK cells after 72 hrs by luciferase reporter gene assay; assay type: functional, organism-based; conditions: Bovine viral diarrhea virus isolates and strains
[4] = Cytotoxicity against bovine MDBK cells after 3 days by CellTitre-Blue assay; assay type: cell-based, Bos taurus; conditions: cattle
Hepatitis C virus [5] = test: Antiviral activity against HCV genotype 1a H77c infected in human HuH7 cells after 3 days by luciferase reporter gene assay; assay type: functional, organism-based, Hepacivirus hominis; conditions: Huh-7, 72 h
Summary of the method: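 Titrated compounds in 384-well plates seeded with replicon cells, 2.4 × 10³/well in DMEM with 4% FCS, final DMSO 0.5% v/v; 3 days at 37 °C. Renilla luciferase read with EnduRen substrate at […] final after ≥1 h at 37 °C; EC₅₀ from four-parameter logistic fit.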

Hepatitis C virus [6] = test: Antiviral activity against HCV genotype 1b infected in human HuH7 cells after 72 hrs by FRET assay; assay type: functional, organism-based, Hepacivirus hominis; conditions: Huh-7, 72 h
Summary of the method: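 Replicon cells seeded 10K/well, attached overnight; compounds added with 0.5% v/v DMSO vehicle controls, typically 72 h. Alamar blue read first, then cells PBS-rinsed and lysed with reagent holding 150 mM NaCl and 20 μM final EDANS/DABCYL NS3 protease peptide; kinetic fluorescence 340/490 nm. EC₅₀ = concentration halving background-subtracted FRET signal versus DMSO wells.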

Hepatitis C virus [7] = test: Antiviral activity against HCV genotype 1a H77c infected in human HuH7 cells after 5 days by ELISA; assay type: functional, organism-based, Hepacivirus hominis; conditions: Huh-7, 120 h
Summary of the method: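 Genotype 1a (H77c) replicon cells, 1.5 × 10⁴/well in DMEM + 10% FBS, attached overnight at 37 °C; serially diluted compounds (in FBS-free DMEM) added, 5 days at 37 °C. Cells dried overnight at 37 °C to fix, Triton-permeabilized, casein-blocked; NS5A antiserum then HRP secondary, chemiluminescent read. Inhibition relative to untreated wells; background set with 500 nM NS3 inhibitor.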

[8] = Cytotoxicity against human Huh7.5 cells; assay type: cell-based, Huh-7

Compound	EC50 (Hepatitis C virus [1])	EC50 (Hepatitis C virus [2])	EC50 [3]	EC50 (Hepatitis C virus [5])	EC50 (Hepatitis C virus [6])	EC50 (Hepatitis C virus [7])	CC50 at 72 h [4]	CC50 [8]
O=C(Nc1ccc(/C=C/c2ccc(NC(=O)[C@@H]3CCCN3C(=O)Cc3ccccc3)cc2)cc1)[C@@H]1CCCN1C(=O)Cc1ccccc1	157 nM	79 nM	> 5000 nM	–	–	–	> 30000 nM	–
O=C(Nc1ccc(/C=C/c2ccc(NC(=O)[C@@H]3CCCN3C(=O)c3cccc4ccccc34)cc2)cc1)[C@@H]1CCCN1C(=O)c1cccc2ccccc12	–	–	> 5000 nM	–	1600 nM	> 10000 nM	> 10000 nM	–
O=C(Nc1ccc(-c2cnc(-c3ccc(NC(=O)[C@@H]4CCCN4C(=O)Cc4ccccc4)cc3)o2)cc1)[C@@H]1CCCN1C(=O)Cc1ccccc1	–	–	> 10000 nM	1510 nM	–	–	3300 nM	–
O=C(Nc1ccc(C#Cc2ccc(NC(=O)[C@@H]3CCCN3C(=O)Cc3ccccc3)cc2)cc1)[C@@H]1CCCN1C(=O)Cc1ccccc1	–	–	> 10000 nM	> 10000 nM	–	–	> 10000 nM	–
COc1cccc2c(C(=O)N3CCC[C@H]3C(=O)Nc3ccc(C#Cc4ccc(NC(=O)[C@@H]5CCCN5C(=O)c5nc(Cl)cc6c(OC)cccc56)cc4)cc3)nc(Cl)cc12	–	–	> 10000 nM	18 nM	23 nM	–	> 10000 nM	–
COc1cccc2c(C(=O)N3CCC[C@H]3C(=O)Nc3ccc(-c4cc(-c5ccc(NC(=O)[C@@H]6CCCN6C(=O)c6nc(Cl)cc7c(OC)cccc67)cc5)[nH]n4)cc3)nc(Cl)cc12	–	–	> 10000 nM	120 nM	11 nM	–	> 10000 nM	–
O=C(Nc1ccc(/C=C/c2ccc(NC(=O)[C@@H]3CCCN3C(=O)c3ccc4ccccc4n3)cc2)cc1)[C@@H]1CCCN1C(=O)c1ccc2ccccc2n1	–	–	> 5000 nM	–	200 nM	590 nM	> 10000 nM	–
O=C(Nc1ccc(/C=C/c2ccc(NC(=O)[C@@H]3CCCN3C(=O)c3ncnc4ccccc34)cc2)cc1)[C@@H]1CCCN1C(=O)c1ncnc2ccccc12	–	–	> 5000 nM	–	2300 nM	910 nM	> 10000 nM	–
O=C(Nc1ccc(/C=C/c2ccc(NC(=O)[C@@H]3CCCN3C(=O)c3nncc4ccccc34)cc2)cc1)[C@@H]1CCCN1C(=O)c1nncc2ccccc12	–	–	> 5000 nM	–	30 nM	1000 nM	> 10000 nM	–
O=C(Nc1ccc(/C=C/c2ccc(NC(=O)[C@@H]3CCCN3C(=O)c3nc(Cl)cc4ccccc34)cc2)cc1)[C@@H]1CCCN1C(=O)c1nc(Cl)cc2ccccc12	–	–	> 10000 nM	–	23 nM	62 nM	> 10000 nM	–
O=C(Nc1ccc(/C=C/c2ccc(NC(=O)[C@@H]3CCCN3C(=O)c3nccc4cc(Cl)ccc34)cc2)cc1)[C@@H]1CCCN1C(=O)c1nccc2cc(Cl)ccc12	–	–	2100 nM	–	110 nM	761 nM	> 10000 nM	–
O=C(Nc1ccc(/C=C/c2ccc(NC(=O)[C@@H]3CCCN3C(=O)c3nc(F)cc4ccccc34)cc2)cc1)[C@@H]1CCCN1C(=O)c1nc(F)cc2ccccc12	–	–	> 10000 nM	–	27 nM	70 nM	> 10000 nM	–
O=C(Nc1ccc(/C=C/c2ccc(NC(=O)[C@@H]3CCCN3C(=O)c3nc(Cl)cc4c(F)cccc34)cc2)cc1)[C@@H]1CCCN1C(=O)c1nc(Cl)cc2c(F)cccc12	–	–	> 10000 nM	–	18 nM	42 nM	> 10000 nM	–
COc1ccc2ccc(C(=O)N3CCC[C@H]3C(=O)Nc3ccc(/C=C/c4ccc(NC(=O)[C@@H]5CCCN5C(=O)c5ccc6ccc(OC)cc6n5)cc4)cc3)nc2c1	–	–	> 10000 nM	–	62 nM	126 nM	> 10000 nM	–
C=Cc1ccccc1C(=O)N1CCC[C@H]1C(=O)Nc1ccc(/C=C/c2ccc(NC(=O)[C@@H]3CCCN3C(=O)c3ccccc3C=C)cc2)cc1	–	–	> 5000 nM	–	1200 nM	1100 nM	> 10000 nM	–
CCc1cccnc1C(=O)N1CCC[C@H]1C(=O)Nc1ccc(/C=C/c2ccc(NC(=O)[C@@H]3CCCN3C(=O)c3ncccc3CC)cc2)cc1	–	–	3100 nM	–	46 nM	720 nM	> 10000 nM	–
C=Cc1cccnc1C(=O)N1CCC[C@H]1C(=O)Nc1ccc(/C=C/c2ccc(NC(=O)[C@@H]3CCCN3C(=O)c3ncccc3C=C)cc2)cc1	–	–	> 5000 nM	–	320 nM	3500 nM	> 10000 nM	–

More lines, main results first:

EC50 (Hepatitis C virus [1])	EC50 (Hepatitis C virus [2])	EC50 [3]	EC50 (Hepatitis C virus [5])	EC50 (Hepatitis C virus [6])	EC50 (Hepatitis C virus [7])	Compound	CC50 at 72 h [4]	CC50 [8]
–	–	> 5000 nM	6300 nM	100 nM	–	O=C(Nc1ccc(/C=C/c2ccc(NC(=O)[C@@H]3CCCN3C(=O)c3ccccc3)cc2)cc1)[C@@H]1CCCN1C(=O)c1ccccc1	> 10000 nM	–
–	–	4700 nM	–	–	–	CCc1ccccc1C(=O)N1CCC[C@H]1C(=O)Nc1ccc(/C=C/c2ccc(NC(=O)[C@@H]3CCCN3C(=O)c3ccccc3CC)cc2)cc1	> 10000 nM	–
–	–	> 10000 nM	1370 nM	4.8 nM	–	O=C(Nc1ccc(-c2cc(-c3ccc(NC(=O)[C@@H]4CCCN4C(=O)Cc4ccccc4)cc3)[nH]n2)cc1)[C@@H]1CCCN1C(=O)Cc1ccccc1	> 10000 nM	–
–	–	6400 nM	–	–	390 nM	O=C(Nc1ccc(/C=C/c2ccc(NC(=O)[C@@H]3CCCN3C(=O)c3nccc4ccccc34)cc2)cc1)[C@@H]1CCCN1C(=O)c1nccc2ccccc12	> 10000 nM	–
> 1000 nM	2.2 nM	> 10000 nM	–	7 nM	37 nM	COc1cccc2c(C(=O)N3CCC[C@H]3C(=O)Nc3ccc(/C=C/c4ccc(NC(=O)[C@@H]5CCCN5C(=O)c5nc(Cl)cc6c(OC)cccc56)cc4)cc3)nc(Cl)cc12	> 10000 nM	> 10000 nM
–	–	> 10000 nM	52 nM	34 nM	–	COc1cccc2c(C(=O)N3CCC[C@H]3C(=O)Nc3ccc(-c4cnc(-c5ccc(NC(=O)[C@@H]6CCCN6C(=O)c6nc(Cl)cc7c(OC)cccc67)cc5)o4)cc3)nc(Cl)cc12	> 10000 nM	–
–	–	42 nM	–	140 nM	1400 nM	O=C(Nc1ccc(/C=C/c2ccc(NC(=O)[C@@H]3CCCN3C(=O)c3cncc4ccccc34)cc2)cc1)[C@@H]1CCCN1C(=O)c1cncc2ccccc12	> 10000 nM	–
–	–	> 10000 nM	–	69 nM	282 nM	O=C(Nc1ccc(/C=C/c2ccc(NC(=O)[C@@H]3CCCN3C(=O)c3ncc(Cl)c4ccccc34)cc2)cc1)[C@@H]1CCCN1C(=O)c1ncc(Cl)c2ccccc12	> 10000 nM	–
–	–	> 10000 nM	–	139 nM	255 nM	O=C(Nc1ccc(/C=C/c2ccc(NC(=O)[C@@H]3CCCN3C(=O)c3nccc4c(Cl)cccc34)cc2)cc1)[C@@H]1CCCN1C(=O)c1nccc2c(Cl)cccc12	> 10000 nM	–
–	–	> 10000 nM	–	36 nM	> 10000 nM	O=C(Nc1ccc(/C=C/c2ccc(NC(=O)[C@@H]3CCCN3C(=O)c3nccc4ccc(Cl)cc34)cc2)cc1)[C@@H]1CCCN1C(=O)c1nccc2ccc(Cl)cc12	> 10000 nM	–
–	–	7900 nM	–	42 nM	236 nM	O=C(Nc1ccc(/C=C/c2ccc(NC(=O)[C@@H]3CCCN3C(=O)c3nccc4c(F)cccc34)cc2)cc1)[C@@H]1CCCN1C(=O)c1nccc2c(F)cccc12	> 10000 nM	–
–	–	> 10000 nM	–	6 nM	329 nM	Cc1cc2ccccc2c(C(=O)N2CCC[C@H]2C(=O)Nc2ccc(/C=C/c3ccc(NC(=O)[C@@H]4CCCN4C(=O)c4nc(C)cc5ccccc45)cc3)cc2)n1	> 10000 nM	–
–	–	> 10000 nM	–	< 5 nM	> 10000 nM	Cc1cccc2c(C(=O)N3CCC[C@H]3C(=O)Nc3ccc(/C=C/c4ccc(NC(=O)[C@@H]5CCCN5C(=O)c5nccc6c(C)cccc56)cc4)cc3)nccc12	> 10000 nM	–
–	–	> 10000 nM	–	32 nM	> 10000 nM	COc1cc2ccccc2c(C(=O)N2CCC[C@H]2C(=O)Nc2ccc(/C=C/c3ccc(NC(=O)[C@@H]4CCCN4C(=O)c4nc(OC)cc5ccccc45)cc3)cc2)n1	> 10000 nM	–
–	–	> 10000 nM	–	215 nM	175 nM	COc1cccc2c(C(=O)N3CCC[C@H]3C(=O)Nc3ccc(/C=C/c4ccc(NC(=O)[C@@H]5CCCN5C(=O)c5nccc6c(OC)cccc56)cc4)cc3)nccc12	> 10000 nM	–
–	–	> 10000 nM	–	240 nM	> 10000 nM	O=C(Nc1ccc(/C=C/c2ccc(NC(=O)[C@@H]3CCCN3C(=O)c3cc(Cl)cc4ccccc34)cc2)cc1)[C@@H]1CCCN1C(=O)c1cc(Cl)cc2ccccc12	> 10000 nM	–
–	–	> 10000 nM	–	971 nM	> 10000 nM	COc1cccc2nc(C(=O)N3CCC[C@H]3C(=O)Nc3ccc(/C=C/c4ccc(NC(=O)[C@@H]5CCCN5C(=O)c5ccc6c(OC)cccc6n5)cc4)cc3)ccc12	> 10000 nM	–
–	–	> 5000 nM	–	390 nM	4100 nM	CCc1ccnc(C(=O)N2CCC[C@H]2C(=O)Nc2ccc(/C=C/c3ccc(NC(=O)[C@@H]4CCCN4C(=O)c4cc(CC)ccn4)cc3)cc2)c1	> 10000 nM	–
–	–	> 5000 nM	–	820 nM	2200 nM	O=C(Nc1ccc(/C=C/c2ccc(NC(=O)[C@@H]3CCCN3C(=O)c3ncccc3-c3ccccc3)cc2)cc1)[C@@H]1CCCN1C(=O)c1ncccc1-c1ccccc1	> 10000 nM	–
